Source: ChEMBL document CHEMBL1130046, “Modulation of melphalan resistance in glioma cells with a peripheral benzodiazepine receptor ligand-melphalan conjugate” (J Med Chem, 1997)

What was measured:
Daoy [1] = assay: The compound was tested for cytotoxicity against DAOY (human) Glioma cell lines; assay type: functional, cell-based
How it was run: (§1)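 Adherent cells seeded in their usual medium and allowed to attach overnight at 37 °C. Drugs added fresh, melphalan in saline and others in ethanol (≤1% of well volume), then 48 h at 37 °C. SRB read-out: TCA fixation, SRB staining, dye taken up in 10 mM Tris, absorbance 560 nm. Growth expressed as % of control and IC50 calculated; two or three experiments. C6-MR selected by weekly 24 h melphalan steps starting at 10 µM. DAOY MR kept under 70-78 µM melphalan for 24 h every third passage.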

D341 cell line [2] = assay: The compound was tested for cytotoxicity against D341 MR (human) Glioma cell lines; assay type: functional, cell-based
C6 [3] = assay: The compound was tested for cytotoxicity against C6 (Rat) Glioma cell lines; assay type: functional, cell-based; how it was run: as §1
Daoy [4] = assay: The compound was tested for cytotoxicity against DAOY MR (human) Glioma cell lines; assay type: functional, cell-based; how it was run: as §1
D341 cell line [5] = assay: The compound was tested for cytotoxicity against D341 (human) Glioma cell lines; assay type: functional, cell-based
RG2 = assay: The compound was tested for cytotoxicity against RG-2 (Rat) Glioma cell lines; assay type: functional, cell-based; how it was run: as §1
D283 Med [6] = assay: The compound was tested for cytotoxicity against D283 (human) Glioma cell lines; assay type: functional, cell-based
D283 Med [7] = assay: The compound was tested for cytotoxicity against D283 MR (human) Glioma cell lines; assay type: functional, cell-based
Translocator protein [8] = target: T1, Translocator protein (Rattus norvegicus, UniProt P16257); assay: The compound was tested for binding affinity against PBR(peripheral benzodiazepine receptor) in normal rat brain homogenate; assay type: tissue-based
How it was run: (§2)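 Competitive displacement of [3H]Ro 5-4864 (1 nM final, 86.9 Ci/mmol) on rat whole-brain homogenate (~200 µg protein, 50 mM Tris-HCl pH 7.4) or C6/RG-2 cell homogenate (4 µg protein, 50 mM Tris-citrate pH 7.4). Incubation 60 min at 0-4 °C, duplicate tubes. Nonspecific binding with 10 µM PK-11195. Bound ligand collected by glass-fibre filtration, counted by scintillation, fitted by nonlinear regression.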

SF-126 = assay: The compound was tested for cytotoxicity against SF-126 (human) Glioma cell lines; assay type: functional, cell-based; how it was run: as §1
SF-188 = assay: The compound was tested for cytotoxicity against SF-188 (human) Glioma cell lines; assay type: functional, cell-based; how it was run: as §1
D283 Med [9] = assay: Glutathione S-Transferase (GST) Activity against D 283 MR cell line in Human Medulloblastoma Cells; assay type: functional
D341 cell line [10] = assay: Glutathione S-Transferase (GST) Activity against D 341cell line in Human Medulloblastoma Cells; assay type: functional
Daoy [11] = assay: Glutathione S-Transferase (GST) Activity against DAOY cell line in Human Medulloblastoma Cells; assay type: functional
Translocator protein [12] = target: T1, Translocator protein; assay: Binding affinity for PBR (peripheral benzodiazepine receptor) in rat C6 glioma cells; assay type: cell-based; how it was run: as §2
D283 Med [13] = assay: Glutathione S-Transferase (GST) Activity against D283 cell line in Human Medulloblastoma Cells; assay type: functional
D283 Med [14] = assay: Glutathione (GSH) Concentrations D 283 MR cell line in Human Medulloblastoma Cells; assay type: functional
Daoy [15] = assay: Glutathione (GSH) Concentrations DAOY MR cell line in Human Medulloblastoma Cells; assay type: functional
C6 [16] = assay: The compound was tested for cytotoxicity against C6-MR (Rat) Glioma cell lines; assay type: functional, cell-based; how it was run: as §1
D341 cell line [17] = assay: Glutathione S-Transferase (GST) Activity against D341 MR cell line in Human Medulloblastoma Cells; assay type: functional
Translocator protein [18] = target: T1, Translocator protein; assay: Binding affinity for PBR (peripheral benzodiazepine receptor) in rat RG-2 glioma cells; assay type: cell-based, RG2; how it was run: as §2
D341 cell line [19] = assay: Glutathione (GSH) Concentrations D341 MR cell line in Human Medulloblastoma Cells; assay type: functional
Daoy [20] = assay: The compound was tested for cytotoxicity against DAOY(human) […] cell lines; assay type: functional, cell-based; how it was run: as §1
Daoy [21] = assay: Glutathione (GSH) Concentrations DAOY cell line in Human Medulloblastoma Cells; assay type: functional
Daoy [22] = assay: Glutathione S-Transferase (GST) Activity against DAOY MR cell line in Human Medulloblastoma Cells; assay type: functional
D283 Med [23] = assay: Glutathione (GSH) Concentrations D 283 cell line in Human Medulloblastoma Cells; assay type: functional
D341 cell line [24] = assay: Glutathione (GSH) Concentrations D341 cell line in Human Medulloblastoma Cells; assay type: functional
[25] = target: Translocator protein (Rattus norvegicus) (UniProt P16257); assay: Benzodiazepine receptor density in normal rat brain homogenate; assay type: tissue-based; how it was run: as §2
[26] = target: Translocator protein (Rattus norvegicus) (UniProt P16257); assay: Benzodiazepine receptor density in rat RG-2 glioma cells; assay type: cell-based; conditions: RG2; how it was run: as §2
[27] = target: Translocator protein (Rattus norvegicus) (UniProt P16257); assay: Benzodiazepine receptor density in rat C6 glioma cells; assay type: cell-based; how it was run: as §2

Translocator protein (Rattus norvegicus), sequence (P16257 whole entry, looked up): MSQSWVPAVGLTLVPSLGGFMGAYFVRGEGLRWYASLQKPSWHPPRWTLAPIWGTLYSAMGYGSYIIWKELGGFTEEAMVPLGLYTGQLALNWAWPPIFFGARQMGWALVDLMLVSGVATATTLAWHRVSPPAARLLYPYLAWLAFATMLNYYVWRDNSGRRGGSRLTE
T1 sequence (P16257 whole entry, looked up): as above

## O=C1CN=C(c2ccccc2)c2cc(Cl)ccc2N1 [NORDAZEPAM]
Daoy [1]
  IC50: > 200 µM
D341 cell line [2]
  IC50: > 200 µM
C6 [3]
  IC50: > 200 µM
Daoy [4]
  IC50: > 200 µM
D341 cell line [5]
  IC50: > 200 µM
RG2
  IC50: > 200 µM
D283 Med [6]
  IC50: > 200 µM
D283 Med [7]
  IC50: > 200 µM
Translocator protein [8]
  IC50: 520 µM
SF-126
  IC50: > 100 µM
SF-188
  IC50: > 100 µM

## CCOC(=O)[C@@H](Cc1ccc(N(CCCl)CCCl)cc1)NC(=O)CCCN1C(=O)CN=C(c2ccccc2)c2cc(Cl)ccc21
D283 Med [9]
  GST activity: 417.3 nM min-1 (mg of protein)-1
D341 cell line [2]
  IC50: 32.8 µM
C6 [3]
  IC50: 43.4 µM
Daoy [4]
  IC50: 29.3 µM
D341 cell line [10]
  GST activity: 212.6 nM min-1 (mg of protein)-1
D341 cell line [5]
  IC50: 25 µM
Daoy [11]
  GST activity: 88.7 nM min-1 (mg of protein)-1
Translocator protein [12]
  IC50: 289 µM
D283 Med [13]
  GST activity: 150.6 nM min-1 (mg of protein)-1
RG2
  IC50: 34.3 µM
D283 Med [6]
  IC50: 72.3 µM
D283 Med [14]
  GSH: 50.7 µM/g
Daoy [15]
  GSH: 10.8 µM/g
C6 [16]
  IC50: 74.4 µM
D341 cell line [17]
  GST activity: 327.9 nM min-1 (mg of protein)-1
D283 Med [7]
  IC50: 25 µM
Translocator protein [18]
  IC50: 390 µM
D341 cell line [19]
  GSH: 33.2 µM/g
Daoy [20]
  IC50: 40 µM
Translocator protein [8]
  IC50: 327 µM
SF-126
  IC50: 21 µM
SF-188
  IC50: 17.3 µM
Daoy [21]
  GSH: 11.4 µM/g
Daoy [22]
  GST activity: 84 nM min-1 (mg of protein)-1
D283 Med [23]
  GSH: 18.4 µM/g
D341 cell line [24]
  GSH: 17.5 µM/g

## CN1C(=O)CN=C(c2ccc(Cl)cc2)c2cc(Cl)ccc21 [RO-54864]
C6 [3]
  IC50: > 200 µM
RG2
  IC50: > 100 µM
[25]
  Bmax (pM (mg of protein)-1): 0.29
[26]
  Bmax (pM (mg of protein)-1): 33
SF-126
  IC50: > 100 µM
SF-188
  IC50: 138 µM
[27]
  Bmax (pM (mg of protein)-1): 22

## N[C@@H](Cc1ccc(N(CCCl)CCCl)cc1)C(=O)O
D341 cell line [2]
  IC50: 52.4 µM
C6 [3]
  IC50: 11 µM
Daoy [4]
  IC50: 140 µM
D341 cell line [5]
  IC50: 12.4 µM
RG2
  IC50: 15.2 µM
D283 Med [6]
  IC50: 6.8 µM
C6 [16]
  IC50: 74.9 µM
SF-126
  IC50: 103 µM
SF-188
  IC50: 35.4 µM
